Data set [1] relates to OVCAR-8. The data set is described as follows: Cytotoxicity against human OVCAR-8 cells assessed as inhibition of cell growth for 72 hrs by CellTiter-Blue cell viability assay. The format is functional, cell-based. The method in brief: (§1)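 5000 cells seeded in triplicate, attached overnight, then exposed for 72 h to serial concentrations in DMSO vehicle (0.05%). Viability was read by fluorometric CellTiter-Blue. IC50 in nM comes from dose–response curves relative to DMSO control. Media: OVCAR3 in RPMI1640, OVCAR5/OVCAR8 in DMEM, hFT33 in DMEM-Ham's F12 50/50, all with 10% FBS. Data are mean ± SEM, three biological replicates.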

In data set [2] the test system is OVCAR-5. The data set is described as follows: Cytostatic activity against human OVCAR-5 cells assessed as […] in colony formation at 10 nM incubated for 8 hrs measured after 2 weeks by crystal violet staining based analysis. The format is functional, cell-based. The note with it: time 344.0 hrs. Summed up:
(§2)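 Seeded at 200 cells per dish, attached overnight, exposed 8 h to 10 nM (DMSO vehicle 0.1%), then grown 15 days in untreated growth medium. Colonies fixed with 4% paraformaldehyde, stained with 0.05% crystal violet, counted and normalised to vehicle. Mean ± SEM, three biological replicates, one-way ANOVA with Dunnett's test.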

Data set [3] has as its system OVCAR-8. The data set is described as follows: Cytostatic activity against human OVCAR-8 cells assessed as […] in colony formation at 10 nM incubated for 8 hrs measured after 2 weeks by crystal violet staining based analysis. The note with it: time 344.0 hrs. The class given is functional, cell-based. The method in brief: as §2
Data set [4] is described as follows: Cytotoxicity against human FT33 cells assessed as inhibition of cell growth for 72 hrs by CellTiter-Blue cell viability assay. The class given is toxicity, cell-based. Summed up:
as §1
On the technique in general: Alamar Blue is a resazurin reagent that responds to reducing activity.

Data set [5] deals with OVCAR-3. The data set is described as follows: Cytotoxicity against human OVCAR-3 cells assessed as inhibition of cell growth for 72 hrs by CellTiter-Blue cell viability assay. The class given is functional, cell-based. To be noted: OVCAR-3, 72 h. Summed up: as §1
Data set [6] has as its system OVCAR-5. The data set is described as follows: Cytotoxicity against human OVCAR-5 cells assessed as inhibition of cell growth for 72 hrs by CellTiter-Blue cell viability assay. The class given is functional, cell-based. To be noted: OVCAR-5, 72 h. Summed up: as §1
Data set [7] concerns OVCAR-3. The data set is described as follows: Cytostatic activity against human OVCAR-3 cells assessed as […] in colony formation at 10 nM incubated for 8 hrs measured after 2 weeks by crystal violet staining based analysis. The class given is functional, cell-based. The note with it: time 344.0 hrs. The method in brief: as §2

The source made the active and inactive calls. No cut-off for these calls is given here.

This passage reports Activity and IC50 results from ChEMBL document CHEMBL5370575, “Probing the Cytotoxic Signaling Induced by Eupenifeldin in Ovarian Cancer Models” (J Nat Prod, 2023).

The IC50 is the concentration needed to halve the response being measured.

`CO/C1=C\C(C)=C\[C@@H](C)[C@@H](O)[C@@H](C)C/C(C)=C/C=C/[C@H](OC)[C@@H]([C@@H](C)[C@@H](O)[C@H](C)[C@@]2(O)C[C@@H](O)[C@H](C)[C@@H](C(C)C)O2)OC1=O`: in data set [1], the outcome was Active.

With `CC(=O)O[C@H]1C(=O)[C@@]2(C)[C@H]([C@H](OC(=O)c3ccccc3)[C@]3(O)C[C@H](OC(=O)[C@H](O)[C@@H](NC(=O)c4ccccc4)c4ccccc4)C(C)=C1C3(C)C)[C@]1(OC(C)=O)CO[C@@H]1C[C@@H]2O` [PACLITAXEL], the outcome in data set [2], in data set [3] and in data set [7] was Active. Moreover, the IC50 at 72 h in data set [4] was found to be 11 nM. In addition, the IC50 in data set [5] is 2.6 nM; in data set [1] (OVCAR-8, 72 h), 6.5 nM; in data set [6] it was 3.6 nM.
